SIAE inh = human SIAE inhibition, primary screen; Q9HAT2; SIAE FP-Rh probe binding, fluorescence polarization; inhibition, % at 9.66 µM; actives 0.69% (n = 370,000); AID 1053197;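 active = inhibition above a cutoff: mean of compounds within the control limits plus 3 SD of those, cut at about 17% in these data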;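 note: 0% = plate median of compound wells and 100% = probe without SIAE protein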
TCR CD3 inh = blocks the human TCR-CD3 interaction; TAMRA-labeled TCR probe fluorescence, biochemical; inhibition, % at 9.4 µM; actives 0.37% (n = 360,000); in the data active = inhibition above about 19%;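 note: recombinant mutant TCR 2C K166C tagged with TAMRA read by polarization; 0% = receptor in buffer alone and 100% = receptor with positive control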
ABHD4 inh = inhibits mouse alpha/beta hydrolase domain 4; purified mABHD4, FP-Rh probe fluorescence polarization; Q8VD66; inhibition, % at 8.92 µM; actives 0.54% (n = 370,000);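 active = inhibition exceeding the mean over every tested compound plus 3 SD, cut at about 30% in these data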;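 note: 0% = plate median of compound wells and 100% = S159A mutant with DMSO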
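Assay system: wild-type mouse ABHD4 protein; compound: single nominal dose of 8.92 µM, 0.89% DMSO final; schedule: 45 min + 60 min at 25 °C; measured by: FP readout, ex 525 nm / em 598 nm; evaluation: % inhibition of FP-Rh probe binding versus controls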
Tn7 DDE FP = DD(E)-Tn7 binding inhibition, primary FP screen. AID 720508. actives 0.13% (n = 370,000). P02675. inhibition, % at 8.3 µM. FP displacement of FITC-Tn7 peptide from fibrin DD(E); 0% = median of compound wells per plate;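 active = inhibition above the mean of compounds falling within the control limits plus 3 SD of them, cut at about 14% in these data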;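 note: 0% = plate median of compound wells and 100% = 10 µM Aha-Tn7 peptide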
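assay system = human clot-derived fibrin DD(E) complex | quantity = Fibrin-DD(E) at 2 µM final | timing = 10 min preincubation, 3 h with tracer, room temperature | signal = fluorescence polarization | measure = percent inhibition | benchmarks = high control wells with 10 µM unlabelled Aha-Tn7 peptide (full inhibition) | replicates = singlicate testing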
HTRA1 inhibitor = blocks human HTRA1 serine peptidase; Q92743; recombinant HTRA1, FP-rhodamine activity-based probe, fluorescence polarization; inhibition, % at 5.96 µM; actives 0.5% (n = 340,000); in the data active = inhibition above about 36%;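 note: 0% = enzyme with DMSO and 100% = wells lacking enzyme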
Target sequence (Q92743 whole entry, looked up): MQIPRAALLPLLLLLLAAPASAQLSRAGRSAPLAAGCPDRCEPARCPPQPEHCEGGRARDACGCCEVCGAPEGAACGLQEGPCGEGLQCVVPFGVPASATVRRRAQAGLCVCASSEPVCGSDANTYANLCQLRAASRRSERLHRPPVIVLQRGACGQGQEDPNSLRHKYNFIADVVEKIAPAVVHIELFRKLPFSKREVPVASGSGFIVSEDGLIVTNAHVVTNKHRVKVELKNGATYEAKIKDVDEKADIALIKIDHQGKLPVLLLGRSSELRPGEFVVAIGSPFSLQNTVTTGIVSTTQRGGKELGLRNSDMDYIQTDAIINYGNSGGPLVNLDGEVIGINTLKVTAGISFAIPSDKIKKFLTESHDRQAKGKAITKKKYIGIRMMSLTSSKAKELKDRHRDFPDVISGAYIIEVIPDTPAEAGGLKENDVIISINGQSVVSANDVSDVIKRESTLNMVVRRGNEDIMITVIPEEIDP
DDE Tn6 FP inh = DD(E)-Tn6 binding inhibition, primary FP screen | Fibrin DD(E) TRITC-Tn6 fluorescence polarization displacement | inhibition, % at 8.3 µM | actives 0.21% (n = 370,000) | AID 720509;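 active = inhibition above a per-campaign cutoff: mean of compounds within control limits plus 3 SD, cut at about 15% in these data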;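 note: 0% = median of all compound wells on the plate and 100% = blocking peptide control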
mABHD4 conf = confirmation of mouse ABHD4 inhibitors | shares compounds with ABHD4 inh | purified mABHD4, FP-Rh probe fluorescence polarization | inhibition, % at 8.92 µM | actives 55% (n = 1,800) | AID 720658;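 active = mean inhibition across replicates above the hit cutoff set in the primary screen, cut at about 30% in these data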;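 note: 0% = wild-type ABHD4 with DMSO and 100% = catalytically dead S159A mutant with DMSO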
* hit, by the source's call. Shown are actives, neighbours in structure and some others; about 1.8% of the full set was active somewhere.

How did N#C/C(=C\c1ccc(-c2ccccc2)o1)C(=O)Nn1cnnc1 do in these assays?
SIAE inh: -16.1; TCR CD3 inh: -3.6; ABHD4 inh: 47.4*; Tn7 DDE FP: -0.8; HTRA1 inhibitor: -2.8; DDE Tn6 FP inh: 1.1; mABHD4 conf: 0.9

How did CCN(CC)c1ccc(/C=N/Nc2nc3ccccc3[nH]2)cc1 do in these assays?
SIAE inh: 16.7; TCR CD3 inh: -0.3; ABHD4 inh: 29.6*; Tn7 DDE FP: -5.2; HTRA1 inhibitor: 35.0; DDE Tn6 FP inh: -5.9; mABHD4 conf: 47.2*

Results for C[C@@H]1ON(C)[C@H]2C[C@H]3c4[nH]c5c(-c6ccc(C(F)(F)F)cc6)cccc5c4CCN3C(=O)[C@@H]12 ?
SIAE inh: -6.7; TCR CD3 inh: 0.6; ABHD4 inh: 29.6*; Tn7 DDE FP: 2.1; DDE Tn6 FP inh: 3.1; mABHD4 conf: 29.0

How did Cc1cccc2cc(/C=N/Nc3ccc(C(=O)O)cc3)c(Cl)nc12 do in these assays?
SIAE inh: -2.9; TCR CD3 inh: 12.3; ABHD4 inh: 38.3*; Tn7 DDE FP: 0.8; HTRA1 inhibitor: -1.1; DDE Tn6 FP inh: -1.1; mABHD4 conf: 43.6*

How did CCOC(=O)C1=C(C)N=c2s/c(=C\c3ccc(O)c([N+](=O)[O-])c3)c(=O)n2C1c1ccccc1OC (configuration not stated) do in these assays?
SIAE inh: 3.9; TCR CD3 inh: -6.3; ABHD4 inh: 36.8*; Tn7 DDE FP: -1.2; HTRA1 inhibitor: 21.2; DDE Tn6 FP inh: 3.1; mABHD4 conf: 63.0*

How did CCCCCCCOC(=O)C[N+](C)(C)CCOC1CC2CCC1(C)C2(C)C (configuration not stated) do in these assays?
SIAE inh: 3.2; TCR CD3 inh: 3.7; ABHD4 inh: 37.7*; Tn7 DDE FP: -2.7; HTRA1 inhibitor: 13.8; DDE Tn6 FP inh: 1.6; mABHD4 conf: 50.2*

What do the screens show for `COC(=O)[C@]12C[C@H](CC(=O)N3CCCCC3)C(=O)N(CCC3=CCCCC3)C1=C[C@H](C1CCCC1)O[C@@H]2C`?
SIAE inh: -2.0; ABHD4 inh: -14.6; Tn7 DDE FP: 6.0; DDE Tn6 FP inh: -13.8

Results for FC(F)(F)c1ccccc1NC(=S)OC1CCC12CCC(c1ccccc1)CC2 (configuration not stated) ?
SIAE inh: -5.5; ABHD4 inh: -16.3; Tn7 DDE FP: 0.3; DDE Tn6 FP inh: 1.1

What do the screens show for `CCOc1cc(/C=N/N=C2/NC(=O)C(CC(=O)O)S2)ccc1OCc1ccc(Cl)cc1` (configuration not stated)?
SIAE inh: 1.5; TCR CD3 inh: 5.5; ABHD4 inh: -6.9; Tn7 DDE FP: 0.3; HTRA1 inhibitor: -3.7; DDE Tn6 FP inh: -1.8

Results for COc1ccc(N2CCN(C(=O)C3CCN(S(=O)(=O)c4ccccc4)CC3)CC2)cc1 ?
SIAE inh: -2.6; TCR CD3 inh: 3.2; ABHD4 inh: 7.9; Tn7 DDE FP: -4.9; HTRA1 inhibitor: 6.7; DDE Tn6 FP inh: 4.1

What do the screens show for `COc1cc(NC(=O)c2ccc(-c3cccnc3)c3ccoc23)cc(OC)c1OC`?
SIAE inh: -4.9; TCR CD3 inh: -7.2; ABHD4 inh: -12.0; Tn7 DDE FP: 3.3; DDE Tn6 FP inh: -7.7

How did COC(=O)C(NC(=O)CSc1nc(N)cc(=O)[nH]1)c1ccccc1 (configuration not stated) do in these assays?
SIAE inh: -3.1; TCR CD3 inh: -3.7; ABHD4 inh: 0.0; Tn7 DDE FP: -2.1; HTRA1 inhibitor: 5.1; DDE Tn6 FP inh: 1.7

Results for CCOC(=O)CC[C@H]1CC[C@]2(CCCN(S(=O)(=O)C3CCCCC3)C2)O1 ?
SIAE inh: 9.6; ABHD4 inh: -0.5; Tn7 DDE FP: 2.1; DDE Tn6 FP inh: 4.6

What do the screens show for `CCCCCN=C(N)N/N=C/c1c[nH]c2ccc(OC)cc12`?
SIAE inh: -4.5; TCR CD3 inh: -3.8; ABHD4 inh: 40.7*; Tn7 DDE FP: 2.8; HTRA1 inhibitor: 11.9; DDE Tn6 FP inh: -4.7; mABHD4 conf: 53.8*

What do the screens show for `Cc1nc2c(ccc3nc(NC(=O)c4ccc5c(c4)OCCO5)sc32)s1`?
SIAE inh: -43.0; TCR CD3 inh: -1.1; ABHD4 inh: -10.3; Tn7 DDE FP: -0.9; HTRA1 inhibitor: -38.2; DDE Tn6 FP inh: 6.3

What do the screens show for `O=C(C1CCCN1S(=O)(=O)c1cccc2ccccc12)N1CCN(c2ccccc2)CC1` (configuration not stated)?
SIAE inh: 0.2; ABHD4 inh: -2.0; Tn7 DDE FP: -3.4; DDE Tn6 FP inh: 5.6

Results for COc1ccc(C(=O)Oc2cc(OC)cc(OC)c2C(C)=O)cc1 ?
SIAE inh: 12.8; TCR CD3 inh: -0.7; ABHD4 inh: 38.1*; Tn7 DDE FP: -0.3; HTRA1 inhibitor: -4.3; DDE Tn6 FP inh: -3.2; mABHD4 conf: 41.4*

How did COc1cccc(C2CC(c3ccc(NS(C)(=O)=O)cc3)=NN2C(=O)c2ccccc2)c1OC (configuration not stated) do in these assays?
SIAE inh: 5.8; TCR CD3 inh: 1.1; ABHD4 inh: 43.7*; Tn7 DDE FP: -4.8; HTRA1 inhibitor: -10.3; DDE Tn6 FP inh: 0.4; mABHD4 conf: 55.4*

What do the screens show for `CC1CCN(c2c(NCc3ccc(C(=O)N(C)C4CCCCC4)cc3)c(=O)c2=O)CC1`?
SIAE inh: 1.4; TCR CD3 inh: 5.7; ABHD4 inh: -1.4; Tn7 DDE FP: -5.1; HTRA1 inhibitor: -3.7; DDE Tn6 FP inh: 3.0

What do the screens show for `CC(=O)Nc1ccc(S(=O)(=O)Nc2cccc(-n3cnnn3)c2)cc1`?
SIAE inh: 2.4; TCR CD3 inh: 7.1; ABHD4 inh: -0.3; Tn7 DDE FP: 3.9; HTRA1 inhibitor: 2.3; DDE Tn6 FP inh: -2.6

Results for CN(C(=O)C1CCN(c2cncnc2)CC1)C1CCCCC1 ?
SIAE inh: -0.9; ABHD4 inh: 2.7; Tn7 DDE FP: -4.8; DDE Tn6 FP inh: -3.4

Results for COc1ccc2c(/C=N/Nc3ccc(C(=O)O)cc3)c[nH]c2c1 ?
SIAE inh: -5.2; TCR CD3 inh: 5.2; ABHD4 inh: 50.0*; Tn7 DDE FP: 4.3; HTRA1 inhibitor: 3.2; DDE Tn6 FP inh: -12.4; mABHD4 conf: 35.6*

What do the screens show for `COc1ccc(NC(=O)CSc2nnc(-c3cccs3)o2)cc1Cl`?
SIAE inh: -0.9; ABHD4 inh: -3.1; Tn7 DDE FP: -1.9; DDE Tn6 FP inh: 2.4

Results for CCCCNc1c(-c2ccc(-c3ccc(C(C)=O)cc3)c(OC)c2)nc2cc(C)ccn12 ?
SIAE inh: 7.9; TCR CD3 inh: 6.2; ABHD4 inh: 46.1*; Tn7 DDE FP: 4.7; HTRA1 inhibitor: -7.1; DDE Tn6 FP inh: -8.8; mABHD4 conf: 55.5*

What do the screens show for `COc1cc(/C=C/c2ccc3cccc(O)c3n2)c(Br)cc1O`?
SIAE inh: 15.3; TCR CD3 inh: -5.1; ABHD4 inh: 29.8*; Tn7 DDE FP: -2.7; HTRA1 inhibitor: 28.1; DDE Tn6 FP inh: 3.8; mABHD4 conf: 69.0*

Source: PubChem (The Scripps Research Institute Molecular Screening Center)
